Assay results reported in ChEMBL document CHEMBL5724801, “EUbOPEN Chemogenomics Library - Multiplex” (2024).
Several values for one entry are separate records, joined by “and”; a condition that tells them apart may be missing. Equal values may be shown once.

Test system: HEK-293T
Test: Multiplex assay against HEK293T
Type: toxicity, cell-based
Conditions: human
Procedure, shortened: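 Imaging took place on a CQ1 microscope at 37°C and 5% CO2 once compound had been added to live cells stained at seeding with Hoechst33342, BioTracker Green Microtubule Cytoskeleton Dye, MitoTracker Red and Annexin V Alexa Fluor 680. CellPathfinder machine-learning gating classed cells as Hoechst high-intensity objects or normal cells, classed normal cells as having healthy, pyknosed or fragmented nuclei, and classed pyknosed cells as mitotic or apoptotic. Tubulin, mitochondrial-mass and membrane-permeability phenotypes are per cents of the healthy-nucleus cells.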

[1] = 12 h, 1 µM, compound concentration 1 uM
[2] = 12 h, 10 µM, compound concentration 10 uM
[3] = 24 h, 1 µM, compound concentration 1 uM
[4] = 24 h, 10 µM, compound concentration 10 uM
[5] = 48 h, 1 µM, compound concentration 1 uM
[6] = 48 h, 10 µM, compound concentration 10 uM

## CN1CCN(c2nc3cc(C(F)(F)F)ccc3n3cccc23)CC1.O=C(O)/C=C\C(=O)O.O=C(O)/C=C\C(=O)O
[1]
  Population Apoptotic (%): 37% and 53%
  Population Fragmented Nuclei (%): 5% and 8%
  Population Healthy Nuclei (%): 80% and 77%
  Population Hoechst High Intensity Objects (%): 10% and 5%
  Population Membrane Permeable-Phenotype (%): 0%
  Population Mitochondria Different-Phenotype (%): 48% and 76%
  Population Mitotic Cells (%): 62% and 46%
  Population Normal (%): 89% and 94%
  Population Pyknosed Nuclei (%): 13% and 14%
  Population Tubulin-Different-Phenotype (%): 33% and 35%
  Total Cell Count: 438 and 332
[2]
  Population Apoptotic (%): 68% and 64%
  Population Fragmented Nuclei (%): 7% and 5%
  Population Healthy Nuclei (%): 76%
  Population Hoechst High Intensity Objects (%): 14% and 9%
  Population Membrane Permeable-Phenotype (%): 0%
  Population Mitochondria Different-Phenotype (%): 73% and 89%
  Population Mitotic Cells (%): 31% and 35%
  Population Normal (%): 85% and 90%
  Population Pyknosed Nuclei (%): 15% and 18%
  Population Tubulin-Different-Phenotype (%): 64% and 66%
  Total Cell Count: 396 and 286
[3]
  Population Apoptotic (%): 33% and 54%
  Population Fragmented Nuclei (%): 9% and 6%
  Population Healthy Nuclei (%): 81% and 83%
  Population Hoechst High Intensity Objects (%): 6%
  Population Membrane Permeable-Phenotype (%): 1% and 0%
  Population Mitochondria Different-Phenotype (%): 30% and 50%
  Population Mitotic Cells (%): 66% and 45%
  Population Normal (%): 93%
  Population Pyknosed Nuclei (%): 9% and 10%
  Population Tubulin-Different-Phenotype (%): 24% and 25%
  Total Cell Count: 557 and 390
[4]
  Population Apoptotic (%): 41% and 63%
  Population Fragmented Nuclei (%): 8% and 10%
  Population Healthy Nuclei (%): 77% and 78%
  Population Hoechst High Intensity Objects (%): 9% and 7%
  Population Membrane Permeable-Phenotype (%): 0%
  Population Mitochondria Different-Phenotype (%): 65% and 79%
  Population Mitotic Cells (%): 58% and 36%
  Population Normal (%): 90% and 92%
  Population Pyknosed Nuclei (%): 13% and 10%
  Population Tubulin-Different-Phenotype (%): 62% and 58%
  Total Cell Count: 490 and 378
[5]
  Population Apoptotic (%): 20% and 37%
  Population Fragmented Nuclei (%): 13%
  Population Healthy Nuclei (%): 78% and 79%
  Population Hoechst High Intensity Objects (%): 3% and 5%
  Population Membrane Permeable-Phenotype (%): 2% and 0%
  Population Mitochondria Different-Phenotype (%): 17% and 42%
  Population Mitotic Cells (%): 79% and 62%
  Population Normal (%): 96% and 94%
  Population Pyknosed Nuclei (%): 7%
  Population Tubulin-Different-Phenotype (%): 17% and 21%
  Total Cell Count: 915 and 535
[6]
  Population Apoptotic (%): 50% and 52%
  Population Fragmented Nuclei (%): 15% and 11%
  Population Healthy Nuclei (%): 75% and 77%
  Population Hoechst High Intensity Objects (%): 10% and 12%
  Population Membrane Permeable-Phenotype (%): 2% and 0%
  Population Mitochondria Different-Phenotype (%): 41% and 65%
  Population Mitotic Cells (%): 50% and 47%
  Population Normal (%): 89% and 87%
  Population Pyknosed Nuclei (%): 8% and 10%
  Population Tubulin-Different-Phenotype (%): 44% and 56%
  Total Cell Count: 672 and 472
